Assay results as given in paper PMC5709104 (Haematologica, 2017).
“Also recorded” adds a separate entry of the source. One block for each molecule: values may come before it.

How the values were obtained:
MOLM13 cells [1] = test: Viable cell number and apoptosis by flow cytometry; assay type: cell-based, human
In short: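 Viable cell number and apoptosis in MOLM13 cells measured by flow cytometry. Single-agent runs used vehicle (0.1% DMSO) or varying doses of test compound for 48 h or 72 h. Combination runs used vehicle (0.2% DMSO), 1 μM cytarabine, test compound (10 or 50 nM) or both, for 48 h. Student's t-test against cytarabine-treated cells.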

resistant cells = conditions: cited from earlier work
[2] = test system: refractory or relapse AML; conditions: single agent; cited from earlier work
AXL [3] = conditions: cited from earlier work
MOLM13 p53 shRNA cells = test: Viability and apoptosis by flow cytometry, p53 knockdown cells; assay type: cell-based, human; conditions: 10 nM, 48 hours
In short: (§1)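 MOLM13 cells carrying control shRNA (GFP target) or p53 shRNA incubated 48 h with varying doses of test compound. Viability and apoptosis measured by flow cytometry. p53 knockdown checked by immunoblot densitometry against tubulin. Student's t-test against GFP control.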

AXL mRNA = test: qRT-PCR gene expression analysis; assay type: cell-based; conditions: 24 hours
MOLM13 cells [4] = test: DNA synthesis and cell cycle assay; assay type: cell-based, human; conditions: 24 hours
In short: (§2)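 MOLM13 and MV4;11 cells exposed to vehicle or varying doses of test compound for 24 h. Cell cycle status assessed by FX Cycle Violet DNA staining and DNA synthesis by EdU incorporation (Click-It EdU kit), both read by flow cytometry. Student's t-test against vehicle-treated cells.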

PLK1 = test: Immunoblot analysis; assay type: cell-based; conditions: 50 nM or 100 nM, 24 hours, MOLM13 and MV4;11
In short: (§3)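 MOLM13 and MV4;11 cells incubated 24 h with vehicle or varying doses of test compound, then lysed. Total protein separated by SDS-PAGE and immunoblotted, with infrared imaging detection. Densitometry ratios taken to tubulin loading control, or to the total protein for phospho-proteins.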

[5] = test system: MOLM13 cells in co-culture with MSC; test: In vitro co-culture system with MSC, viability by flow cytometry; assay type: cell-based, human; conditions: 50 nM, 72 hours
In short: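 MOLM13 cells grown in monoculture or co-cultured with bone marrow-derived mesenchymal stromal cells (patient-derived, IRB-approved). Treated 72 h with vehicle or test compound. Viable cells measured by flow cytometry.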

RB phosphorylation = test: Immunoblot analysis; assay type: cell-based; conditions: even at the lowest dose, 24 hours, MOLM13 and MV4;11
In short: as §3

MOLM13 luc/gfp cells = test: Human AML murine xenograft model; assay type: in vivo, NSG mice
In short: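 MOLM13 cells lentivirally transduced with firefly luciferase/copGFP, injected into NSG mice. Control feed for one week, then control feed or feed containing 0.004% (~6 mg/kg daily; N=5 per group) or 0.013% (~20 mg/kg daily; N=9 control, N=10 treated) test compound. Leukemic burden by weekly IVIS imaging. Sternum (BM) and liver from moribund mice examined by H&E.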

MV4;11 cells [6] = test: Viable cell number and apoptosis by flow cytometry; assay type: cell-based; conditions: 10 nM, 48 hours
In short: (§4)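 MV4;11 and OCI-AML3 cells incubated 48 h with vehicle (0.1% DMSO) or varying doses of test compound. Viable cell number and apoptosis measured by flow cytometry.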

ERK phosphorylation = test: Immunoblot analysis; assay type: cell-based; conditions: 10 nM, 24 hours, MOLM13
In short: as §3

FLT3 phosphorylation = test: Immunoblot analysis; assay type: cell-based; conditions: 10 nM
In short: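 MOLM13 and MV4;11 cells exposed to vehicle or test compound, lysed, total protein resolved by SDS-PAGE, immunoblotted for FLT3 phosphorylation, with infrared imaging detection. Tubulin as loading control.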

CCNB1 mRNA = test: qRT-PCR gene expression analysis; assay type: cell-based; conditions: 10 nM, 24 hours, MOLM13 and MV4;11
In short: (§5)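 MOLM13 and MV4;11 cells incubated 24 h with vehicle or varying doses of test compound. Total RNA extracted and reverse transcribed. PLK-1, CDK1 and CCNB1 transcripts quantified by TaqMan qRT-PCR and normalized to B2M.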

MER = MER (Homo sapiens, UniProt Q12866); test: Cell-based tyrosine kinase inhibition assay; conditions: recombinant kinase expressing Ba/F3 cells, 48 hr
Chain of MER (Q12866 21-999): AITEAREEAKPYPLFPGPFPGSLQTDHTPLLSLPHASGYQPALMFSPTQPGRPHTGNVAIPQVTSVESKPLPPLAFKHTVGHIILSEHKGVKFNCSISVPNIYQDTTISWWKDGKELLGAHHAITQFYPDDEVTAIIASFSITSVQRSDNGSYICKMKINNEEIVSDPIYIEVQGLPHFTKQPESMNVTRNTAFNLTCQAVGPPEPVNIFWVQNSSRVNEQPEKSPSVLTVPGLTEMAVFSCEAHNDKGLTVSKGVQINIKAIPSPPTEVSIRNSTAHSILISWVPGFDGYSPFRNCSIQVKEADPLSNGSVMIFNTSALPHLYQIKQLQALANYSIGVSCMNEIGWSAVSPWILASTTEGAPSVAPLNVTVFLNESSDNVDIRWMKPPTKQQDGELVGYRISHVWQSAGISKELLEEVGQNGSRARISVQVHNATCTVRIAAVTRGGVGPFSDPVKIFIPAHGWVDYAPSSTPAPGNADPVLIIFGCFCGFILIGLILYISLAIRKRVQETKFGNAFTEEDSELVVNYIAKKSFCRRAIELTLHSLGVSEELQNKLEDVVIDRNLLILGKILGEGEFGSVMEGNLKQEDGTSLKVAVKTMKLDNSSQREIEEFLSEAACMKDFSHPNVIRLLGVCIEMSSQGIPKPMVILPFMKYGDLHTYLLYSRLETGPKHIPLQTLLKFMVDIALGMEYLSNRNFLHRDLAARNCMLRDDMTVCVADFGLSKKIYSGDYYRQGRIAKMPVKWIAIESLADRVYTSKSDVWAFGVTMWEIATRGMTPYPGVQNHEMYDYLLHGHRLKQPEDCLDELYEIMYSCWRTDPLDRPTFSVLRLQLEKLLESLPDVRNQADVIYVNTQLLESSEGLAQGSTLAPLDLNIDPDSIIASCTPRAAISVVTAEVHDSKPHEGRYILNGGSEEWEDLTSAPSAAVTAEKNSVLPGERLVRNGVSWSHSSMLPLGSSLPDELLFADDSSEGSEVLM

OCI-AML3 cells = test: Viable cell number and apoptosis by flow cytometry; assay type: cell-based; conditions: varying doses, 48 hours, OCI-AML3 (FLT3 WT)
In short: as §4

OCI-AML3 = test: Reverse phase protein analysis; assay type: cell-based; conditions: RPPA, 24 hours, FLT3 WT OCI-AML3
p38 phosphorylation = test: Immunoblot analysis; assay type: cell-based; conditions: 24 hours, MOLM13; due to reduction of total p38
In short: as §3

CDK1 = test: Immunoblot analysis; assay type: cell-based; conditions: 10 nM, 24 hours, MOLM13 and MV4;11
In short: as §3

FLT3 = FLT3 (Homo sapiens, UniProt P36888); test: Cell-based tyrosine kinase inhibition assay; conditions: recombinant kinase expressing Ba/F3 cells, 48 hr
Chain of FLT3 (P36888 27-993): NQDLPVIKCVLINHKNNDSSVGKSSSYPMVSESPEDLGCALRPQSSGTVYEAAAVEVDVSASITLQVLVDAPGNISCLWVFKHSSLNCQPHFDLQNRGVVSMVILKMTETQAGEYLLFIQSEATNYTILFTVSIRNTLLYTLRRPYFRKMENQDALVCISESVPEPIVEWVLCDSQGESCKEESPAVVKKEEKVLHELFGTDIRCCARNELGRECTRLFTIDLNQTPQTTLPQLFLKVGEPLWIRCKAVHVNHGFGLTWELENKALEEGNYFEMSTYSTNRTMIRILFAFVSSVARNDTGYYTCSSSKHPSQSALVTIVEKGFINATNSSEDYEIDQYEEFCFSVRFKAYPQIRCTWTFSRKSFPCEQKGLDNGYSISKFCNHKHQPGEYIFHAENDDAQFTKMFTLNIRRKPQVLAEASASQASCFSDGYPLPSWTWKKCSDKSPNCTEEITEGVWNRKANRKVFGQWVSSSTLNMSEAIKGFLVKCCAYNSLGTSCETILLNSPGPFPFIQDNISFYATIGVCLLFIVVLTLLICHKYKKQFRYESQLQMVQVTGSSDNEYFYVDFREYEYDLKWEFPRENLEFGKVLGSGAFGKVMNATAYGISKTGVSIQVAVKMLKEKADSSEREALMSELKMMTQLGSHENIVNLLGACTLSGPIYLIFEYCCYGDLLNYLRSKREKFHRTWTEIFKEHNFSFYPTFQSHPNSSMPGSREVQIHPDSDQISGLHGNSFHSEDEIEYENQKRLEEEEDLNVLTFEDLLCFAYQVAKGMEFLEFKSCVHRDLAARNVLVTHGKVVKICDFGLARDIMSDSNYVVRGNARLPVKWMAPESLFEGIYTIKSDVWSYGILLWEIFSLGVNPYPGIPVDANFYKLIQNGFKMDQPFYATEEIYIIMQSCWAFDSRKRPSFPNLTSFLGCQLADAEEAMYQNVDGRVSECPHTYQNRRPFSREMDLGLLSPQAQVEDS

[7] = test system: MOLM13 control shRNA (GFP) cells; test: Viability and apoptosis by flow cytometry, control shRNA cells; assay type: cell-based, human; conditions: 10 nM, 48 hours
In short: as §1

[8] = test system: MOLM13, MV4:11, OCI-AML3, and HL60 cells; test: Trypan blue staining of cells collected for RPPA; assay type: cell-based; conditions: all other cases (vehicle or ONO-7475, 24 hours; MOLM13, MV4:11, OCI-AML3, HL60)
phosphorylation of S6 = test: Immunoblot analysis; assay type: cell-based; conditions: 24 hours, MOLM13
In short: as §3

HL60 = test: Reverse phase protein analysis; assay type: cell-based; conditions: RPPA, 24 hours, FLT3 WT HL60
MV4;11 cells [9] = test: DNA synthesis and cell cycle assay; assay type: cell-based; conditions: 24 hours
In short: as §2

CDK1 mRNA = test: qRT-PCR gene expression analysis; assay type: cell-based; conditions: 10 nM, 24 hours, MOLM13 and MV4;11
In short: as §5

PLK-1 mRNA = test: qRT-PCR gene expression analysis; assay type: cell-based; conditions: 24 hours; for reduction of PLK-1 mRNA relative to B2M: MOLM13
In short: as §5

MOLM13 cells [10] = test: Reverse phase protein analysis; assay type: cell-based, human; conditions: RPPA, 10 nM, 50 nM or 100 nM, 24 hours, at least 2-fold
HL60 cells = test: Viable cell number and apoptosis by flow cytometry; assay type: cell-based; conditions: FLT3 WT HL60, data not shown
Cyclin B1 = test: Immunoblot analysis; assay type: cell-based; conditions: 10 nM, 24 hours, MOLM13 and MV4;11
In short: as §3

MCL-1 = test: Immunoblot analysis; assay type: cell-based; conditions: 24 hours
In short: as §3

AXL [11] = test: Immunoblot analysis; assay type: cell-based; conditions: even at the lowest dose, 24 hours, MOLM13 and MV4;11
In short: as §3

Structure (SMILES): Nc1ccn([C@@H]2O[C@H](CO)[C@@H](O)[C@@H]2O)c(=O)n1 [AraC, Cytarabine, reference compound]
- viable cell numbers and apoptosis, single agent (MOLM13 cells [1]; 1 μM AraC alone, 48 hours, MOLM13): effective

Structure (SMILES): Nc1nc(Nc2ccc3c(c2)CC[C@@H](N2CCCC2)CC3)nn1-c1cc2c(nn1)-c1ccccc1CCC2 [BGB324]
- sensitisation to a combination of decitabine and vorinostat (resistant cells): could sensitize resistant cells

Structure (SMILES): CCc1nc(C(N)=O)c(Nc2ccc(N3CCC(N4CCN(C)CC4)CC3)c(OC)c2)nc1NC1CCOCC1 [Gilteritinib, gilteritinib]
- patients achieving some response [2]: 40%
- patients exhibiting inhibition of FLT3 phosphorylation [2]: 90%
- tolerability [2]: well tolerated
- IC50 (AXL [3]): 0.7 nM

- IC50 (MER): 1 nM
- IC50 (FLT3): 147 nM
Structure (SMILES): COc1cc2nccc(Oc3ccc(NC(=O)c4cc5c(n(-c6ccccc6)c4=O)CCCC5=O)nc3)c2cc1OC [ONO-7475]
- apoptosis (MOLM13 p53 shRNA cells): ~ 20%
- reduction of viability (MOLM13 p53 shRNA cells): > 70%
- apoptosis (MOLM13 cells [1]; 10 nM, 48 hours, MOLM13): induced apoptosis
- reduction of cell viability (MOLM13 cells [1]; 10 nM, 48 hours, MOLM13): > 50%
- cells becoming apoptotic (MOLM13 cells [1]; 10 nM, 72 hours, MOLM13): > 70%
- viable cells (MOLM13 cells [1]; 10 nM, 72 hours, MOLM13 monoculture): nearly eliminated all viable MOLM13 cells
- viable cell numbers and apoptosis, single agent (MOLM13 cells [1]; ONO-7475 alone (10nM or 50 nM), 48 hours, MOLM13): effective
- increase of AXL mRNA relative to B2M (AXL mRNA; 10 nM, MOLM13 and MV4;11): ~ 3.5 fold
- increase of AXL mRNA relative to B2M (AXL mRNA; 50 nM, MOLM13): > 6 fold
- increase of AXL mRNA relative to B2M (AXL mRNA; 50 nM, MV4;11): > 8 fold
- suppression of DNA synthesis (MOLM13 cells [4]; 5 nM): > 2 fold
- cell cycle status (MOLM13 cells [4]): potently induced G0/G1 arrest
- PLK1 protein (PLK1): Little, if any, PLK1 was detected
- protection of AML cells by MSC from the inhibitor [5]: abrogated most of this effect
- RB phosphorylation (RB phosphorylation): blocked RB phosphorylation
- mice with reduced leukemic burden compared to control (IVIS imaging) (MOLM13 luc/gfp cells; 0.004% ONO-7475 feed, Day 14): three out of five
- leukemia infiltration in the liver (H&E) (MOLM13 luc/gfp cells; 0.013% ONO-7475 feed): little, if any, AML cells in the liver; also recorded: minimal presence of MOLM13 cells in the liver
- apoptosis (MV4;11 cells [6]): induced apoptosis
- reduction of cell viability (MV4;11 cells [6]): > 50%
- reduction of ERK phosphorylation (ERK phosphorylation): ~ 50%
- p-FLT3 (FLT3 phosphorylation; MOLM13): greatly reduced
- p-FLT3 (FLT3 phosphorylation; MV4;11): nearly eliminated
- reduction of CCNB1 mRNA relative to B2M (CCNB1 mRNA): at least 60%
- apoptosis (OCI-AML3 cells): did not induce apoptosis
- viable cell number (OCI-AML3 cells): slightly reduced
- change (i.e., 2-fold) in the level of protein (OCI-AML3): no significant change
- p38 phosphorylation (p38 phosphorylation): p38 phosphorylation was reduced
- CDK1 protein (CDK1): potently suppressed
- apoptosis [7]: without inducing apoptosis
- reduction of viability [7]: ~ 55%
- viable cells (Trypan blue) [8]: > 95%
- phosphorylation of S6 (phosphorylation of S6): inhibited the phosphorylation of S6
- change (i.e., 2-fold) in the level of protein (HL60): no significant change
- suppression of DNA synthesis (MV4;11 cells [9]; 5 nM): > 2 fold
- cell cycle status (MV4;11 cells [9]): potently induced G0/G1 arrest
- reduction of CDK1 mRNA relative to B2M (CDK1 mRNA): at least 60%
- suppression of PLK-1 mRNA compared with MOLM13 (PLK-1 mRNA; 10 nM and 50 nM, MV4;11): more potently suppressed
- reduction of PLK-1 mRNA relative to B2M (PLK-1 mRNA; 10 nM): ~ 60%
- reduction of PLK-1 mRNA relative to B2M (PLK-1 mRNA; 50 nM): ~ 80%
- Proteins increased in MOLM13 cells by ONO-7475 (MOLM13 cells [10]): H2AX (phospho; pS140)
- sensitivity to drug (HL60 cells): resistant
- Cyclin B1 protein (Cyclin B1): potently suppressed
- suppression of MCL-1 (MCL-1; 10 nM, MOLM13): > 80%
- reduction of MCL-1 (MCL-1; 100 nM, MV4;11): 50%
- AXL protein (AXL [11]): induced AXL
